# Source: ChEMBL document CHEMBL4011617, “Ugi Reaction-Derived α-Acyl Aminocarboxamides Bind to Phosphatidylinositol 3-Kinase-Related Kinases, Inhibit HSF1-Dependent Heat Shock Response, and Induce Apoptosis in Multiple Myeloma Cells” (J Med Chem, 2017)
# Activity calls are given as the source filed them. The rule behind the calls is not given here.
# Experiments:
# [1] = target: Serine/threonine-protein phosphatase 6 regulatory subunit 1 (Homo sapiens) (UniProt Q9UPN7); assay: Binding affinity to PP6R1 protein in human INA-6 cells after 3 hrs by nanoLC-MS/MS method; format: cell-based
# In short: (§1)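 The biotinylated inhibitor was loaded on streptavidin beads, with empty beads as the control. Eluates were trypsin-digested and run by nanoLC-MS/MS. Inhibitor/control ratios came from label-free quantification, taken as medians of five biological replicates. Enrichment was called at Benjamini-Hochberg-adjusted limma p < 0.02.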
# [2] = target: Conserved oligomeric Golgi complex subunit 6 (Homo sapiens) (UniProt Q9Y2V7); assay: Binding affinity to COG6 in human INA-6 cells after 3 hrs by nanoLC-MS/MS method; format: cell-based; in short: as §1
# [3] = target: Conserved oligomeric Golgi complex subunit 7 (Homo sapiens) (UniProt P83436); assay: Binding affinity to COG7 in human INA-6 cells after 3 hrs by nanoLC-MS/MS method; format: cell-based; in short: as §1
# [4] = target: Stalled ribosome sensor GCN1 (Homo sapiens) (UniProt Q92616); assay: Binding affinity to GCN1 protein in human INA-6 cells after 3 hrs by nanoLC-MS/MS method; format: cell-based; in short: as §1
# [5] = target: Survival motor neuron protein (Homo sapiens) (UniProt Q16637); assay: Binding affinity to survival motor neuron protein in human INA-6 cells after 3 hrs by nanoLC-MS/MS method; format: cell-based; in short: as §1
# INA-6 [6] = assay: Inhibition of heat shock response in human INA-6 cells assessed as reduction in HSF-1 mediated upregulation of the heat shock protein HSP27 at 50 uM preincubated for 4 hrs followed by HSP90 inhibitor and HSR inducer NVP-AUY922 addition measured after 4 hrs by Western blot method; format: functional, cell-based
# In short: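 INA-6 myeloma cells pretreated with test compound for 4 h, then co-treated with the HSP90 inhibitor/HSR inducer NVP-AUY922 for a further 4 h. Cells harvested; HSP72, HSP27, HSF1 or phospho-HSF1 probed by Western blot with β-actin as loading control. DMSO-only cells were the negative control; NVP-AUY922-only cells were the positive control.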
# [7] = target: Conserved oligomeric Golgi complex subunit 3 (Homo sapiens) (UniProt Q96JB2); assay: Binding affinity to COG3 in human INA-6 cells after 3 hrs by nanoLC-MS/MS method; format: cell-based; in short: as §1
# [8] = target: Protein CIP2A (Homo sapiens) (UniProt Q8TCG1); assay: Binding affinity to CIP2A protein in human INA-6 cells after 3 hrs by nanoLC-MS/MS method; format: cell-based; in short: as §1
# [9] = target: CCR4-NOT transcription complex subunit 2 (Homo sapiens) (UniProt Q9NZN8); assay: Binding affinity to CCR4-NOT transcription complex subunit 2 in human INA-6 cells after 3 hrs by nanoLC-MS/MS method; format: cell-based; in short: as §1
# [10] = target: Serine-protein kinase ATM (Homo sapiens) (UniProt Q13315); assay: Binding affinity to ATM protein in human INA-6 cells after 3 hrs by nanoLC-MS/MS method; format: cell-based; in short: as §1
# [11] = target: CCR4-NOT transcription complex subunit 1 (Homo sapiens) (UniProt A5YKK6); assay: Binding affinity to CCR4-NOT transcription complex subunit 1 in human INA-6 cells after 3 hrs by nanoLC-MS/MS method; format: cell-based; in short: as §1
# [12] = target: Survival of motor neuron-related-splicing factor 30 (Homo sapiens) (UniProt O75940); assay: Binding affinity to survival of motor neuron-related-splicing factor 30 in human INA-6 cells after 3 hrs by nanoLC-MS/MS method; format: cell-based; in short: as §1
# [13] = target: CCR4-NOT transcription complex subunit 3 (Homo sapiens) (UniProt O75175); assay: Binding affinity to CCR4-NOT transcription complex subunit 3 in human INA-6 cells after 3 hrs by nanoLC-MS/MS method; format: cell-based; in short: as §1
# [14] = target: Serine/threonine-protein phosphatase 6 regulatory ankyrin repeat subunit C (Homo sapiens) (UniProt Q8NB46); assay: Binding affinity to serine/threonine-protein phosphatase 6 regulatory ankyrin repeat subunit C in human INA-6 cells after 3 hrs by nanoLC-MS/MS method; format: cell-based; in short: as §1
# Peflin (Homo sapiens) = Peflin (Homo sapiens) (UniProt Q9UBV8); assay: Binding affinity to PEF1 protein in human INA-6 cells after 3 hrs by nanoLC-MS/MS method; format: cell-based; in short: as §1
# [15] = target: Mitogen-activated protein kinase kinase kinase 6 (Homo sapiens) (UniProt O95382); assay: Binding affinity to MAP3K6 in human INA-6 cells after 3 hrs by nanoLC-MS/MS method; format: cell-based; in short: as §1
# [16] = target: CCR4-NOT transcription complex subunit 11 (Homo sapiens) (UniProt Q9UKZ1); assay: Binding affinity to CCR4-NOT transcription complex subunit 11 in human INA-6 cells after 3 hrs by nanoLC-MS/MS method; format: cell-based; in short: as §1
# [17] = target: CCR4-NOT transcription complex subunit 1 (Homo sapiens) (UniProt A5YKK6); assay: Binding affinity to CNOT1 protein in human INA-6 cells after 3 hrs by nanoLC-MS/MS method; format: cell-based; in short: as §1
# [18] = target: CCR4-NOT transcription complex subunit 10 (Homo sapiens) (UniProt Q9H9A5); assay: Binding affinity to CCR4-NOT transcription complex subunit 10 in human INA-6 cells after 3 hrs by nanoLC-MS/MS method; format: cell-based; in short: as §1
# INA-6 [19] = assay: Inhibition of heat shock response in human INA-6 cells assessed as reduction in HSF-1 mediated upregulation of the heat shock protein HSP72 at 50 uM preincubated for 4 hrs followed by HSP90 inhibitor and HSR inducer NVP-AUY922 addition measured after 4 hrs by ELISA; format: functional, cell-based
# In short: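 HSP72 quantified by ELISA in the same protein lysates used for Western blots. INA-6 cells received compound for 4 h, then NVP-AUY922 co-treatment for 4 h more to stimulate HSF1. DMSO-only and NVP-AUY922-only cells served as negative and positive controls.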
# [20] = target: Serine/threonine-protein kinase ATR (Homo sapiens) (UniProt Q13535); assay: Binding affinity to ATR protein in human INA-6 cells after 3 hrs by nanoLC-MS/MS method; format: cell-based; in short: as §1
# [21] = target: MICOS complex subunit MIC10 (Homo sapiens) (UniProt Q5TGZ0); assay: Binding affinity to MICOS complex subunit MIC10 in human INA-6 cells after 3 hrs by nanoLC-MS/MS method; format: cell-based; in short: as §1
# [22] = target: Serine/threonine-protein phosphatase 6 regulatory ankyrin repeat subunit B (Homo sapiens) (UniProt Q8N8A2); assay: Binding affinity to serine/threonine-protein phosphatase 6 regulatory ankyrin repeat subunit B in human INA-6 cells after 3 hrs by nanoLC-MS/MS method; format: cell-based; in short: as §1
# [23] = target: Protein MON2 homolog (Homo sapiens) (UniProt Q7Z3U7); assay: Binding affinity to MON2 protein in human INA-6 cells after 3 hrs by nanoLC-MS/MS method; format: cell-based; in short: as §1
# [24] = target: Programmed cell death protein 6 (Homo sapiens) (UniProt O75340); assay: Binding affinity to PDCD6 protein in human INA-6 cells after 3 hrs by nanoLC-MS/MS method; format: cell-based; in short: as §1
# [25] = target: MICOS complex subunit MIC25 (Homo sapiens) (UniProt Q9BRQ6); assay: Binding affinity to MICOS complex subunit MIC25 in human INA-6 cells after 3 hrs by nanoLC-MS/MS method; format: cell-based; in short: as §1
# [26] = target: Gem-associated protein 7 (Homo sapiens) (UniProt Q9H840); assay: Binding affinity to GEMIN7 in human INA-6 cells after 3 hrs by nanoLC-MS/MS method; format: cell-based; in short: as §1
# INA-6 [27] = assay: Inhibition of heat shock response in human INA-6 cells assessed as reduction in HSF-1 mediated upregulation of the heat shock protein HSP27 at 50 uM preincubated for 4 hrs followed by HSP90 inhibitor and HSR inducer NVP-AUY922 addition measured after 4 hrs by ELISA; format: functional, cell-based
# Chain of CCR4-NOT transcription complex subunit 1 (Homo sapiens) (A5YKK6 whole entry, one chain of several): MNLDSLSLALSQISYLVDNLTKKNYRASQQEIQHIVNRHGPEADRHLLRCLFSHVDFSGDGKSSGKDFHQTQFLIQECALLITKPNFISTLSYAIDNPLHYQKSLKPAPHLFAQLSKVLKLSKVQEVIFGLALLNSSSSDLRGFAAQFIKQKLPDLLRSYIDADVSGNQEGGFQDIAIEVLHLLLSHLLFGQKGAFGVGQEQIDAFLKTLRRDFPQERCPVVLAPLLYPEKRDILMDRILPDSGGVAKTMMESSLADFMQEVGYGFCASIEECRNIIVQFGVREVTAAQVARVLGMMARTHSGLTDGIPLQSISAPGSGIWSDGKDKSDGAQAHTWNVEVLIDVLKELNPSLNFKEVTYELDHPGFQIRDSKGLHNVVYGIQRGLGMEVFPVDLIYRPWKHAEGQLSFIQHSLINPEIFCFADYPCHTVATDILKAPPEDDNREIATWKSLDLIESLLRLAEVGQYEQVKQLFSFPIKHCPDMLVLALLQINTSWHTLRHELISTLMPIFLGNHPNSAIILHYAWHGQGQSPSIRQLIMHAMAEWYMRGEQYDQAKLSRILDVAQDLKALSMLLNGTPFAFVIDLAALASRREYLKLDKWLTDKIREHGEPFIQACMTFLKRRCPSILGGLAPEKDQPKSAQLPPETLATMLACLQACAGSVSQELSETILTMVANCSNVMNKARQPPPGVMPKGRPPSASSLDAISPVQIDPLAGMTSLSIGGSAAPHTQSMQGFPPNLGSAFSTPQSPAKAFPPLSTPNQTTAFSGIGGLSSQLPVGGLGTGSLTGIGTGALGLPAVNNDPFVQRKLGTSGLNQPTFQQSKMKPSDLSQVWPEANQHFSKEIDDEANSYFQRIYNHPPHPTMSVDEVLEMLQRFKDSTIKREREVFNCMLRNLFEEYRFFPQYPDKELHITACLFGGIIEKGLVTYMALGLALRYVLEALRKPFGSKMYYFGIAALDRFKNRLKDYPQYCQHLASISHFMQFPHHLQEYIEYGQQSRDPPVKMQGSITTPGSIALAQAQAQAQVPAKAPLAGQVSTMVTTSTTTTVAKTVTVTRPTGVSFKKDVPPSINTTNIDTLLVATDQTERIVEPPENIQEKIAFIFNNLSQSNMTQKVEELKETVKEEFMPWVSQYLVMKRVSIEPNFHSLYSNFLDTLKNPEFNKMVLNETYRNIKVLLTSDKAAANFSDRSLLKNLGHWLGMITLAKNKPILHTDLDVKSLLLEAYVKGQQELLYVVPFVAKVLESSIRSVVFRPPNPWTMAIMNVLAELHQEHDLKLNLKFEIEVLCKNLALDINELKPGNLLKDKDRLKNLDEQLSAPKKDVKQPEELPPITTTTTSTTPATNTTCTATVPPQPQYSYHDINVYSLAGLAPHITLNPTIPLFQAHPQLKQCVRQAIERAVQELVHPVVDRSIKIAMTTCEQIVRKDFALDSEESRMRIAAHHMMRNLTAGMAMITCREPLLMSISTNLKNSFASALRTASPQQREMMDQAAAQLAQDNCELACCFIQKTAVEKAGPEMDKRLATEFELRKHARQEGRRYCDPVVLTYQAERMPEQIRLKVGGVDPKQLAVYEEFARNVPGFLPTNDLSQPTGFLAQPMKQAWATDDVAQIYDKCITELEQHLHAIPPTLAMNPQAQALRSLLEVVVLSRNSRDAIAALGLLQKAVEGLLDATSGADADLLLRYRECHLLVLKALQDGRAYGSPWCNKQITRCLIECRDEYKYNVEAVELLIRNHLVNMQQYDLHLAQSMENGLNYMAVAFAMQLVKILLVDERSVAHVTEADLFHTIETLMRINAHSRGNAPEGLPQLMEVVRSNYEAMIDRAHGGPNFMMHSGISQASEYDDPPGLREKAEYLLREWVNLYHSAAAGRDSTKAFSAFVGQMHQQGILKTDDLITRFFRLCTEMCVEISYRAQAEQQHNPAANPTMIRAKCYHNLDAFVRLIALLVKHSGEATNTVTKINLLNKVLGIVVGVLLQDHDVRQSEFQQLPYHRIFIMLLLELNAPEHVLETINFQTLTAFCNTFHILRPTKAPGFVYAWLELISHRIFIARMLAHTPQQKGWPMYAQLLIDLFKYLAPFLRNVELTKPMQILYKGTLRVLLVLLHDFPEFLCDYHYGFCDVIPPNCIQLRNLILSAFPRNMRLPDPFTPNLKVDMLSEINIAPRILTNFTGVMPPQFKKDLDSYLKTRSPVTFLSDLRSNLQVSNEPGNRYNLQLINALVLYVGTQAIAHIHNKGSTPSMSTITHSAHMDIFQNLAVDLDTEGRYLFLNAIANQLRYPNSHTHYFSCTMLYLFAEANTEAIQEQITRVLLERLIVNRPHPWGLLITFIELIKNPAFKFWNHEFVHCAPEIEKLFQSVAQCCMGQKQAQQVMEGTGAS
# Chain of Survival of motor neuron-related-splicing factor 30 (Homo sapiens) (O75940 whole entry): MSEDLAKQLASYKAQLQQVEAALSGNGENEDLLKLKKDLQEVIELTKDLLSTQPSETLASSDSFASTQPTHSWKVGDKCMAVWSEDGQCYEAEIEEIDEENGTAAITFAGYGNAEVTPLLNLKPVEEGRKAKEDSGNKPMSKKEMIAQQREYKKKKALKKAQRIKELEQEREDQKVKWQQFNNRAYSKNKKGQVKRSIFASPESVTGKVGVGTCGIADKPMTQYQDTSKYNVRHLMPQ
# Chain of CCR4-NOT transcription complex subunit 10 (Homo sapiens) (Q9H9A5 whole entry, one chain of several): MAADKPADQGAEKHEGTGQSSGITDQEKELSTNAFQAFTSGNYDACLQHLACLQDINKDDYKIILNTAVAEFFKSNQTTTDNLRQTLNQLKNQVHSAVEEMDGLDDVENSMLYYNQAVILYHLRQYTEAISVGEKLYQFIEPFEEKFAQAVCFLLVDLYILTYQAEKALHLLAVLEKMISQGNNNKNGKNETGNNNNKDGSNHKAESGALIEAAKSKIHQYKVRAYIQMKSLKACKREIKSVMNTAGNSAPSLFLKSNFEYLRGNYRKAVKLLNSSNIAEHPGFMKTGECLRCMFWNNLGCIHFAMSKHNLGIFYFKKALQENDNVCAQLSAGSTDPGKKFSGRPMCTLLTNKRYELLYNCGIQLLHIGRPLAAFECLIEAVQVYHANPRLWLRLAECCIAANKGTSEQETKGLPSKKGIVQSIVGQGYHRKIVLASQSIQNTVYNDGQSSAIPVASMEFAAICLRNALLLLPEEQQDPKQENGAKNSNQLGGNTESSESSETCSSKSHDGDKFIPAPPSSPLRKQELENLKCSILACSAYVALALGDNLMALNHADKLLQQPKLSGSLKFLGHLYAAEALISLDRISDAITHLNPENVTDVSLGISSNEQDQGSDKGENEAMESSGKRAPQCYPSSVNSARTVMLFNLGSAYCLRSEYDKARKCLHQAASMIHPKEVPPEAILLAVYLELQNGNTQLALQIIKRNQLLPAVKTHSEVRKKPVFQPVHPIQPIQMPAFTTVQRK
# Chain of CCR4-NOT transcription complex subunit 2 (Homo sapiens) (Q9NZN8 whole entry, one chain of several): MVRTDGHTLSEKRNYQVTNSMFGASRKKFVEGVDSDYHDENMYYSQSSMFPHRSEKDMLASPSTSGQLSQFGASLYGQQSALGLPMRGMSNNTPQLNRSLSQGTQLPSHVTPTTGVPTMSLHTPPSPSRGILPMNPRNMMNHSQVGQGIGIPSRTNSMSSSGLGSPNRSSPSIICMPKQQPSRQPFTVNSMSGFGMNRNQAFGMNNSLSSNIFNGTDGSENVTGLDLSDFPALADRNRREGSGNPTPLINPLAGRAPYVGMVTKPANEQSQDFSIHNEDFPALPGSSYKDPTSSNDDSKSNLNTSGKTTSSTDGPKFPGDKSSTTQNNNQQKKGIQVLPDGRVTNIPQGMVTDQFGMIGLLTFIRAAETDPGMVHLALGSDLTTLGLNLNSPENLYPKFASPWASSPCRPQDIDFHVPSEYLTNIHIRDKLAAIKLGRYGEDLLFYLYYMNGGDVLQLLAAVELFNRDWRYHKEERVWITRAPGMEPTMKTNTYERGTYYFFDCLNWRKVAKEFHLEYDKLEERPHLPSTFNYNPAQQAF
# Chain of Conserved oligomeric Golgi complex subunit 3 (Homo sapiens) (Q96JB2 whole entry, one chain of several): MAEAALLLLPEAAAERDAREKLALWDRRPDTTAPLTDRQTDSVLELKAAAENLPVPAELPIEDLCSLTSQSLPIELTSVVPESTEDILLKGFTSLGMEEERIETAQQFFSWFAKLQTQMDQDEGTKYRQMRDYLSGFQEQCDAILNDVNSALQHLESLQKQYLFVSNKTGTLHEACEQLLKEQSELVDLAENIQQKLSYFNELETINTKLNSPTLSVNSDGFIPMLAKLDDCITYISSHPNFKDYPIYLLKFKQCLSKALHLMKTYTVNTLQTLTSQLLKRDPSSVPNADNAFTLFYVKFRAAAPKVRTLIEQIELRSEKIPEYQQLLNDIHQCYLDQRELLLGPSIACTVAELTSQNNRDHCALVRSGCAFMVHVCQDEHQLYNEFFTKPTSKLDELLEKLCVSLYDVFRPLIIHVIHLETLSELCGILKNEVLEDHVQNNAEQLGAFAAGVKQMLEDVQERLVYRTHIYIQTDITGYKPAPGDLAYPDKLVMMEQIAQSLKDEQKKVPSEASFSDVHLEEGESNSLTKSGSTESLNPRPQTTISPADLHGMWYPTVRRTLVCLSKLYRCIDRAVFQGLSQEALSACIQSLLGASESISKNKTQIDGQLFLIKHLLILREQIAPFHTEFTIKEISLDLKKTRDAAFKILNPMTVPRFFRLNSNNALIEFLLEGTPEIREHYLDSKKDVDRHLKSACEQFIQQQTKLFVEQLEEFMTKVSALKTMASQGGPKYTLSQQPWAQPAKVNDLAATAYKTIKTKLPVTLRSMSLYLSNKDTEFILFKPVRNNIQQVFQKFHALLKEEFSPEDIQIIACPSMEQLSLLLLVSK
# Chain of Programmed cell death protein 6 (Homo sapiens) (O75340 whole entry): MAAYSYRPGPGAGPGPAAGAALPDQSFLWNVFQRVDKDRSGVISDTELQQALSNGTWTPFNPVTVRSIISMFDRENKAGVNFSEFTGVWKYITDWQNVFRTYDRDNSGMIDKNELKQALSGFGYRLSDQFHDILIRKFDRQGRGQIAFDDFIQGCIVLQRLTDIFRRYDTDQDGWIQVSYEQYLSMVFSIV
# Chain of MICOS complex subunit MIC10 (Homo sapiens) (Q5TGZ0 whole entry, one chain of several): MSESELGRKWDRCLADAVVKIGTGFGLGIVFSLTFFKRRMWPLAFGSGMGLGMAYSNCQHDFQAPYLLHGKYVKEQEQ
SMILES,Activity [1],Activity [2],Activity [3],Activity [4],Activity [5],activity call (active/not active) for inhibition of HSP27 upregulation (INA-6 [6]),Activity [7],Activity [8],Activity [9],Activity [10],Activity [11],Activity [12],Activity [13],Activity [14],Activity (Peflin (Homo sapiens)),Activity [15],Activity [16],Activity [17],Activity [18],HSP72 upregulation inhibition (active/not active) (INA-6 [19]),other results
O=C(CCCC[C@@H]1SC[C@@H]2NC(=O)N[C@@H]21)NCCOCCOCCNCCOc1ccc(C(C(=O)NCc2ccccc2)N(C(=O)CCc2ccc(O)cc2)C2CC2)cc1 (mixture of isomers),Active,Active,Active,Active,Active,inactive,Active,Active,Active,Active,Active,Active,Active,Active,Active,Active,Active,Active,Active,inactive,Activity [20]: Active; Activity [21]: Active; Activity [22]: Active; Activity [23]: Active; Activity [24]: Active; Activity [25]: Active; Activity [26]: Active; heat shock response inhibition (active/not active) (INA-6 [27]): inactive
O=C(CCCC[C@@H]1SC[C@@H]2NC(=O)N[C@@H]21)NCCOCCOCCNCCOc1ccc(C(C(=O)NCc2ccccc2)N(C(=O)CCc2ccccc2)C2CC2)cc1 (mixture of isomers),Active,Active,Active,Active,Active,inactive,Active,Active,Active,Active,Active,Active,Active,Active,Active,Active,Active,Active,Active,inactive,Activity [20]: Active; Activity [21]: Active; Activity [22]: Active; Activity [23]: Active; Activity [24]: Active; Activity [25]: Active; Activity [26]: Active; heat shock response inhibition (active/not active) (INA-6 [27]): inactive
